Read-outs that look alike come from different tables or passages of the source.
Legend:
AMACR-MBP [1] = target: T1, AMACR-MBP (Homo sapiens, UniProt Q9UHK6); test: AMACR inhibitor IC50 determination; format: biochemical
T1 sequence (Q9UHK6 1-382): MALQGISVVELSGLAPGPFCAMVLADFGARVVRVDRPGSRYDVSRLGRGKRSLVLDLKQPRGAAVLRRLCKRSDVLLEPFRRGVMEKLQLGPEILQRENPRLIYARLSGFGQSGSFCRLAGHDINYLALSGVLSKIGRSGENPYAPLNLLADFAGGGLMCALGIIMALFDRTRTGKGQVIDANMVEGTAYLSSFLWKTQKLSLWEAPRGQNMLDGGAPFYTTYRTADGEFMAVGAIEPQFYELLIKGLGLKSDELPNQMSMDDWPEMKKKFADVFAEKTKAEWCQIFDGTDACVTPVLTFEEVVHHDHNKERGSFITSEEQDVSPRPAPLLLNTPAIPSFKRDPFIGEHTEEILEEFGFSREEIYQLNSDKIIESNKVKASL
How it was run: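 Run as the plate screen (0.3 μM AMACR-MBP, 100 μM [2,3-3H]Pri-CoA, SPE and scintillation read-out), adding enzyme last. Test compound was dosed at 1–1000 μM, extended to 1–750 nM for selected compounds, from 100% DMSO stocks, giving 2–6% DMSO, in triplicate. Fractional activity was fitted by 3-parameter log(inhibitor)-response regression.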

AMACR-MBP [2] = target: T1, AMACR-MBP; test: Kinetic parameters; format: biochemical; settings: 0.3 μM AMACR-MBP, 37°C, ± SEM
How it was run: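 Reactions of 185 μL held 0.3 μM AMACR-MBP in Na/K/Pi pH 7.25 with BSA at 37°C. [2,3-3H]Pri-CoA was used at 1–400 μM (twelve levels), all at 60 Ci/mol, and reactions were started with enzyme. Aliquots of 20 μL were taken at 0–900 s and quenched in 2 M HCl, with no-enzyme backgrounds at each time point. Aliquots were processed by SPE/scintillation, DPM were converted to rates, and rates were fitted directly to Michaelis-Menten.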

AMACR-MBP [3] = target: T1, AMACR-MBP; test: Effect of pre-incubation time on ebselen inhibition; format: biochemical
WPMY1 = test: In-vitro LD50, alamarBlue viability, WPMY1; format: cell-based, human; settings: WPMY1, 48 hours
How it was run: (§1)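 Cells were plated at 10,000 per well in triplicate and allowed to attach overnight. Medium was replaced with test compound (0–500 μM or 0–400 μM depending on compound) for 48 h. Cells were then incubated with alamarBlue for 4 h and fluorescence read at 544 ex/590 em. After media-only background subtraction, viability was expressed as a percent of the vehicle control. LD50 came from a 4-parameter variable-slope fit with the bottom constrained to zero.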

[4] = neuroprotective doses, 300 mg/day, oral; ref [44], [46]; cited from earlier work
PC3 = test: In-vitro LD50, alamarBlue viability, PC3; format: cell-based, human; settings: PC3, 48 hours
How it was run: as §1

AMACR-MBP [5] = target: T1, AMACR-MBP; test: High-throughput screen for AMACR inhibitors; format: biochemical; settings: for inhibition at 100 µM: read-out: inhibition (decrease of fractional activity) in HTS
How it was run: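 Recombinant AMACR-MBP was expressed in E. coli TB1, purified on a maltose column and dialysed into 100 mM Na/K/Pi pH 7.25. Enzyme (0.3 μM) was incubated with 100 μM test compound (1% DMSO) and 150 μM [2,3-3H]Pri-CoA (60 Ci/mol) in buffer with 0.125 mg/mL BSA for 30 min at 37°C. Reactions were acid-quenched, neutralised and passed through C18 SPE, and released 3H2O was scintillation-counted. Fractional activity was calculated against each row's no-inhibitor control after no-enzyme background subtraction; <0.8 was flagged as a hit.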

LAPC4 = test: In-vitro LD50, alamarBlue viability, LAPC4; format: cell-based, human; settings: LAPC4, 48 hours
How it was run: as §1

Mode of cell death = format: cell-based; settings: Supplementary Figure S7
LNCaP = test: In-vitro LD50, alamarBlue viability, LNCaP; format: cell-based, human; settings: 48 hours
How it was run: as §1

[6] = test system: prostate cancer cell lines (LAPC4/LNCaP/PC3) compared to WPMY1; format: cell-based, human; settings: highest vs lowest AMACR expressor
How it was run: as §1

AMACR-MBP [7] = target: T1, AMACR-MBP; test: Kitz-Wilson analysis of time-dependent inactivation; format: biochemical; settings: for KI (inactivation): 37°C, Kitz-Wilson transformation
How it was run: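 Inactivation mixtures at 37°C contained test compound at a series of concentrations and 5 μM AMACR-MBP, started with enzyme. At timed points from zero, 2 μL was diluted 50-fold into buffer with 150 μM [2,3-3H]Pri-CoA (100 nM final enzyme) and reacted for 30 min, then SPE/scintillation. Activity remaining was expressed versus time-matched no-inhibitor controls. T1/2 was regressed against 1/[I], giving kinact = ln2/y-intercept and KI(inact) = −1/x-intercept.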

AMACR = target: T2, AMACR (Homo sapiens, UniProt Q9UHK6); test: Pre-incubation of AMACR with cysteine specific reagents, with or without ebselen; format: biochemical; settings: 20 mM dithithreitol, 5 mM tributylphosphine, 15 mM iodoacetamide
T2 sequence (Q9UHK6 1-382): T1 sequence (Q9UHK6 1-382)

O=C1c2ccccc2[Se](=O)N1c1ccccc1 (centres unmarked) [ebselen oxide]
IC50 (AMACR-MBP [1]; 100 μM [2,3-3H]Pri-CoA, 0.3 μM AMACR-MBP, enzyme initiated): 0.8 µM

[3H]C(CCC(C)CCCC(C)CCCC(C)C)C([3H])(C)C(=O)SCCNC(=O)CCNC(=O)[C@H](O)C(C)(C)COP(=O)(O)OP(=O)(O)OC[C@H]1O[C@@H](n2cnc3c(N)ncnc32)[C@H](O)[C@@H]1OP(=O)(O)O (some centres unmarked) [[2,3-^3H] Pri-CoA, [2,3-^3H] pristanoyl coenzyme A]
Vmax (AMACR-MBP [2]): 294.9 ± 21.10 pmol/min

O=c1c2ccccc2[se]n1-c1ccccc1 [ebselen]
fractional activity of AMACR-MBP (AMACR-MBP [3]; no pre-incubation (enzyme initiated)): ~ 50%
fractional activity of AMACR-MBP (AMACR-MBP [3]; pre-incubation time of ≥ 5 minutes (substrate initiated)): just above background
LD50 (WPMY1): 467.1 ± 1.017 µM
tolerability in clinical trials [4]: well tolerated
LD50 (PC3): 332.3 ± 1.015 µM
inhibition at 100 µM (AMACR-MBP [5]): ≥ 20%
LD50 (LAPC4): 98.43 ± 1.038 µM
IC50 (AMACR-MBP [1]): 2.79 µM
type of cell death induced (Mode of cell death): necrotic cell death
LD50 (LNCaP): 71.96 ± 1.106 µM
difference in LD50 between LNCaP and WPMY1 [6]: 5 fold
mode of inhibition (AMACR-MBP [7]): irreversible inactivators
KI (inactivation) (AMACR-MBP [7]): 24 µM

NC(=O)CI [IAA, iodoacetamide]
effect of pre-incubation with cysteine specific reagent on AMACR-MBP activity (AMACR): does not abrogate AMACR-MBP activity

Nc1c(/N=N/c2ccc(-c3ccc(/N=N/c4cc(S(=O)(=O)O)c5ccccc5c4N)cc3)cc2)cc(S(=O)(=O)O)c2ccccc12 [Congo Red, congo red]
inhibition at 100 µM (AMACR-MBP [5]): ≥ 20%

Cc1cc(O)c(-c2cc(O)c(C)cc2O)cc1O [DMPMB, 2-(2,5-dihydroxy-4-methylphenyl)-5-methyl benzene-1,4-diol]
LD50 (WPMY1): 117.6 ± 1.011 µM
LD50 (PC3): 101.1 ± 1.034 µM
LD50 (LAPC4): 58.78 ± 1.058 µM
type of cell death induced (Mode of cell death): necrotic cell death
LD50 (LNCaP): 116.9 ± 1.033 µM
mode of inhibition (AMACR-MBP [7]): irreversible inactivators
KI (inactivation) (AMACR-MBP [7]): 24.3 µM

O[C@@H](CS)[C@@H](O)CS (racemic) [DTT, dithithreitol]
effect of pre-incubation with cysteine specific reagent on AMACR-MBP activity (AMACR): does not abrogate AMACR-MBP activity

CCCCP(CCCC)CCCC [TBP, tributylphosphine]
effect of pre-incubation with cysteine specific reagent on AMACR-MBP activity (AMACR): does not abrogate AMACR-MBP activity

CC(C)CCCC(C)CCCC(C)CCCC(C)C(=O)SCCNC(=O)CCNC(=O)[C@H](O)C(C)(C)COP(=O)(O)OP(=O)(O)OC[C@H]1O[C@@H](n2cnc3c(N)ncnc32)[C@H](O)[C@@H]1OP(=O)(O)O (some centres unmarked) [[2,3-^3H] Pri-CoA, [2,3-^3H] pristanoyl coenzyme A]
Km (AMACR-MBP [2]): 85.6 ± 17.1 µM

CSc1nc(=S)c2[nH]c(=S)[nH]c2[nH]1 [MSDTP, 2-methylsulfanyl-7,9-dihydro-3H-purine-6,8-dithione]
mode of inhibition (AMACR-MBP [7]): covalent inactivators

O=C1c2c(O)ccc(O)c2C(=O)c2c(NCCNCCO)ccc(NCCNCCO)c21 [mitoxantrone]
inhibition of AMACR-MBP detected in library screen (AMACR-MBP [5]; 100 μM, both JHDL and NCI/DTP libraries): inhibition of AMACR-MBP
